Laboratory results from ChEMBL document CHEMBL1122442, “Antifertility agents. 38. Effect of the side chain and its position on the activity of 3,4-diarylchromans” (1983).
Calls of active or inactive are those of the source. No cut-off for these calls is given here.

What was measured:
[1] = molecular target: T1, Estrogen receptor (Rattus norvegicus) (UniProt P06211+Q62986)
Rattus norvegicus [2] = species on record: Rattus norvegicus; assay: Effective dose for antiimplantation activity in male albino rats; format: functional; settings: in the assay text read “female” for “male”
Outline: (§1)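 Colony-bred adult female albino rats (150-170 g) mated with fertile coeval males; suspension in gum acacia given orally on days 1-7 postcoitum; positive only when implants were wholly absent from both uterine horns.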

Rattus norvegicus [3] = species on record: Rattus norvegicus; assay: Effective dose for anti-implantation activity in male albino rats; Nil; format: functional, organism-based; settings: in the assay text read “female” for “male”
Outline: as §1

Rattus norvegicus [4] = assay: Effective dose for anti-implantation activity in female albino rats at 10 mg/kg; A-Active
Rattus norvegicus [5] = assay: Effective dose for antiimplantation activity in male albino rats at 2 mg/Kg;IN-Inactive; format: functional, organism-based; settings: in the assay text read “female” for “male”
Outline: as §1

[6] = molecular target: T1, Estrogen receptor (Rattus norvegicus); assay: Effect on uterine weight gain in immature rats by subcutaneous dose; N-Nil; format: functional
Outline: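 Immature rats (25-30 g); dosed subcutaneously once daily for 3 days in 0.2 mL saline/propylene glycol (1:1, v/v); estrogenicity read as uterine weight gain.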

Rattus norvegicus [7] = assay: Effective dose for anti-implantation activity in female albino rats at 10 mg/kg; IN-Inactive
[8] = molecular target: T1, Estrogen receptor (Rattus norvegicus); assay: Relative binding affinity for uterine cytosol 17-beta-estradiol receptor from immature rats; N-Nil; format: protein assay
Outline: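 Competitive binding against 17β-estradiol for uterine cytosol receptor from immature Charles Foster rats aged 21-25 days; dextran-coated charcoal removes unbound steroid; expressed as relative binding affinity.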

| Structure (SMILES) | ED100 (Rattus norvegicus [2]) | ED100 (Rattus norvegicus [5]) | further results |
| --- | --- | --- | --- |
| COc1ccc2c(c1)OC(C)(C)C(c1ccccc1)C2c1ccc(OCCN2CCCC2)cc1 (stereo in doubt; 1) | – | – | Estrogenic effect [1]: 0.56 |
| COc1ccc2c(c1)OC(C)(C)C(c1ccccc1)=C2c1cccc(OCCN2CCCC2)c1.Cl | 1 mg/kg/day | – | – |
| COc1ccc2c(c1)OC(C)(C)C(c1ccccc1)C2c1ccc(O)cc1 (centres undefined) | – | – | Estrogenic effect [1]: 0.2; ED100 (Rattus norvegicus [3]): inactive |
| COc1ccc2c(c1)OC(C)(C)C(c1ccc(O)cc1)C2c1ccccc1 (stereo in doubt; 33) | 1 mg/kg/day | – | – |
| COc1ccc2c(c1)OC(C)(C)C(c1ccc(O)cc1)=C2c1ccccc1 | – | inactive | ED100 (Rattus norvegicus [4]): Active |
| COc1ccc2c(c1)OC(C)(C)C(c1ccccc1)C2c1ccc(OCCN2CCCC2)cc1 (stereo in doubt; 2) | – | – | Estrogenic effect [6]: inactive |
| COc1ccc2c(c1)OC(C)(C)C(c1ccccc1)=C2c1ccc(OCCN2CCCC2)cc1 | 5 mg/kg/day | – | – |
| COc1ccc2c(c1)OC(C)(C)C(c1ccc(O)cc1)C2c1ccccc1 (stereo in doubt; 31) | – | – | ED100 (Rattus norvegicus [7]): inactive |
| COc1ccc2c(c1)OC(C)(C)C(c1ccccc1)=C2c1ccccc1OCCN1CCCC1 | – | – | ED100 (Rattus norvegicus [7]): inactive; relative binding affinity (RBA) [8]: inactive |
| COc1ccc2c(c1)OC(C)(C)C(c1ccc(OCCN3CCCC3)cc1)=C2c1ccccc1 | – | inactive | relative binding affinity (RBA) [8]: inactive |
| CCN(CC)CCOc1ccc(C2c3ccc(OC)cc3OC(C)(C)C2c2ccccc2)cc1.Cl (centres undefined) | 0.3 mg/kg/day | – | – |
| CC1(C)Oc2cc(O)ccc2C(c2ccc(OCCN3CCCC3)cc2)C1c1ccccc1 (centres undefined) | 0.25 mg/kg/day | – | Estrogenic effect [1]: 11.8 |
| COc1ccc2c(c1)OC(C)(C)C(c1ccccc1)C2c1ccc(OCCN2CCCC2)cc1 (stereo in doubt; 2) [ORMELOXIFENE] | 50 mg/kg/day | – | – |
| COc1ccc2c(c1)OC(C)(C)C(c1ccc(OCCN3CCCC3)cc1)C2c1ccccc1 (centres undefined) | 2 mg/kg/day | inactive | relative binding affinity (RBA) [8]: inactive; Estrogenic effect [1]: 2.2 |
| COc1ccc2c(c1)OC(C)(C)C(c1ccccc1)C2c1cccc(OCCN2CCCC2)c1 (stereo in doubt; 22) | – | inactive | – |
| COc1ccc2c(c1)OC(C)(C)C(c1ccccc1)C2c1ccc(OCCN2CCCC2)cc1 (stereo in doubt; 1) [ORMELOXIFENE] | 0.25 mg/kg/day | – | – |
| COc1ccc2c(c1)OC(C)(C)C(c1ccccc1)C2c1ccc(OCCCN2CCCC2)cc1.Cl (centres undefined) | 0.3 mg/kg/day | – | – |
| COc1ccc2c(c1)OC(C)(C)C(c1ccccc1)C2c1ccccc1OCCN1CCCC1 (centres undefined) | – | inactive | relative binding affinity (RBA) [8]: inactive |
| COc1ccc2c(c1)OC(C)(C)C(c1ccccc1)C2c1ccc(OCCN(C)C)cc1.Cl (centres undefined) | 2 mg/kg/day | – | – |
| COc1ccc2c(c1)OC(C)(C)C(c1ccccc1)C2c1cccc(OCCN2CCCC2)c1 (stereo in doubt; 11) | – | inactive | – |
